# Laboratory results published in PMC4005387 (MedChemComm, 2014).
# Tests used:
# KIX N627C mutant = KIX N627C mutant (Mus musculus, UniProt P45481, N627C); test: LC-MS Tethering: labelling of KIX N627C by disulphide fragment; assay type: binding; conditions: 5 mM BME, 250 μM fragment
# [1] = molecular target: KIX N627C / fluorescently-labeled MLL peptide (Mus musculus, UniProt P45481, N627C); conditions: fragment covalently associated with KIX N627C; cited from earlier work
# KIX H602C = KIX H602C (Mus musculus, UniProt P45481, H602C); test: LC-MS analysis of labelling of KIX H602C by disulphide fragments; assay type: binding
# Outline: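 Tethering reactions of KIX H602C with ten hit disulphide fragments from the FP screen were run at increasing β-ME stringency to compare relative affinities. Mass spectrometry gave the percent of protein carrying each fragment through the disulphide.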
# Chain of KIX H602C (P45481 586-665 H602C limits assumed): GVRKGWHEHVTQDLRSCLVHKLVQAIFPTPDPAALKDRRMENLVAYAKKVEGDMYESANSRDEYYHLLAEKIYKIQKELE
# Chain of KIX N627C / fluorescently-labeled MLL peptide (P45481 586-665 N627C limits assumed): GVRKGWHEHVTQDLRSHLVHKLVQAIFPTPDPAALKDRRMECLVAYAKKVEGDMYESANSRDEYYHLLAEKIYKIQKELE
# Chain of KIX N627C mutant (P45481 586-665 N627C limits assumed): as above
percent of KIX N627C mutant labelled (KIX N627C mutant) [%],"percent labelling of KIX (KIX H602C; 5 mM β-ME, KIX H602C, MS)","DR50 (concentration at which 50% of the KIX H602C mutant is bound by the fragment) (KIX H602C; LC-MS dose-response, result in words)",Compound,inhibition of MLL binding [1]
82,–,–,CN(C)CCSSCCC(=O)N1CCC(O)(c2ccc(Cl)c(C(F)(F)F)c2)CC1 [1A10],effective inhibitors of MLL binding
–,~ 70%,lower with the fragment 3D4 than 6D11,CC(=O)Nc1ccc(Cl)c(NC(=O)NCCSSCCN(C)C)c1 [3D4],–
–,–,–,COc1ccc2cc([C@H](C)C(=O)NCCSSCCN)ccc2c1 [1C11],effective inhibitors of MLL binding
